Data reported in PMC5766731 (Clinical Pharmacokinetics, 2017).

Columns and labels:
[1] = cited from earlier work
[2] = mice, oral route; cited from earlier work
[3] = test system: serum erythropoietin (EPO), hemoglobin, hematocrit, reticulocyte count; assay: Part I pharmacodynamics; type: in vivo, human; settings: for mean serum EPO C max: placebo 9.6 mIU/L
Procedure, shortened: (§1)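 Serum EPO, hemoglobin, hematocrit and reticulocyte count were measured in blood taken before and after oral dosing. Regimens: part I single fasted doses 10–300 mg vs placebo; part II 100–300 mg on Days 1, 3, 5 vs placebo; part III single 150 mg, fasted vs fed, men and women. EPO expressed baseline-corrected. Post-dose vs baseline compared by paired two-sided t test, α = 0.05.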

[4] = Part II urinary recovery of ZYAN1; type: in vivo, human; settings: urine
Procedure, shortened: (§2)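 Urine collected pre-dose and over 0–12, 12–24, 24–36 and 36–48 h: after the single dose (10–300 mg, part I) or after each alternate-day dose on Days 1, 3 and 5 (part II). Total volume recorded; 5 mL aliquots stored at –80 ± 10 °C. Acetonitrile precipitation and LC-MS/MS with analog internal standard, urine calibration 2–5000 ng/mL, LLOQ 2 ng/mL. Amount and percentage of dose recovered calculated.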

PHD enzyme = settings: read-out: concentration of drug producing 50% inhibition [IC50]; HepG2 cells, HIF stabilization; cited from earlier work
[5] = Part I urinary recovery of ZYAN1; type: in vivo, human; settings: for Amount recovered [mean ± SD] / Percentage recovered [mean ± SD]: urine, part I
Procedure, shortened: as §2

hemoglobin levels = settings: cited from earlier work
[6] = dogs, cited from earlier work
serum EPO levels = settings: acute pharmacodynamic animal model; cited from earlier work
[7] = Part I single ascending-dose pharmacokinetics; type: in vivo, human; settings: for t max / AUCt / AUC∞ / C max / CL/F_obs / V z/F_obs / t ½ / λz: part I, fasted; for t max: mean (range) per footnote; for AUCt / AUC∞ / C max / CL/F_obs / V z/F_obs / t ½ / λz: mean ± SD
[8] = test system: serum erythropoietin (EPO), hemoglobin, hematocrit, reticulocyte count; assay: Part II pharmacodynamics; type: in vivo, human; settings: for serum EPO C max: placebo 11.0 mIU/L
Procedure, shortened: as §1

SMILES: O=C(O)CNC(=O)c1c(O)c2ccccc2n(OCC2CC2)c1=O [ZYAN1]
- effect of acute and chronic kidney failure models on pharmacokinetics ([1]; rats vs normal control rats): did not alter the pharmacokinetics
- increase in the exposure after complete removal of both kidneys ([1]; rats): 2 fold
- tolerated dose, single-dose study [2]: up to 300 mg/kg
- EPO response vs placebo ([3]; doses up to 150 mg): not markedly different from placebo
- mean serum EPO C max ([3]; single dose 10 mg): 6.6 mIU/L
- mean serum EPO C max ([3]; single dose 300 mg): 79.9 mIU/L
- initiation of EPO rise after ZYAN1 administration ([3]; single dose, as early as): 6 h
- hemoglobin increase observed in most of the subjects ([3]; single dose, more consistent from 100 mg and above): > 0.5 gm%
- Amount recovered [mean ± SD] ([4]; 100 mg, Day 1): 50.13 ± 14.99 mg
- Percentage recovered [mean ± SD] ([4]; 100 mg, Day 1): 50.132 ± 14.998%
- Amount recovered [mean ± SD] ([4]; 100 mg, Day 3): 41.00 ± 11.07 mg
- Percentage recovered [mean ± SD] ([4]; 100 mg, Day 3): 41.001 ± 11.071%
- Amount recovered [mean ± SD] ([4]; 100 mg, Day 5): 50.14 ± 12.16 mg
- Percentage recovered [mean ± SD] ([4]; 100 mg, Day 5): 50.137 ± 12.160%
- Amount recovered [mean ± SD] ([4]; 150 mg, Day 1): 52.77 ± 6.85 mg
- Percentage recovered [mean ± SD] ([4]; 150 mg, Day 1): 35.178 ± 4.566%
- Amount recovered [mean ± SD] ([4]; 150 mg, Day 3): 54.64 ± 13.35 mg
- Percentage recovered [mean ± SD] ([4]; 150 mg, Day 3): 36.427 ± 8.900%
- Amount recovered [mean ± SD] ([4]; 150 mg, Day 5): 44.23 ± 8.18 mg
- Percentage recovered [mean ± SD] ([4]; 150 mg, Day 5): 29.488 ± 5.453%
- Amount recovered [mean ± SD] ([4]; 200 mg, Day 1): 64.95 ± 25.50 mg
- Percentage recovered [mean ± SD] ([4]; 200 mg, Day 1): 32.474 ± 12.749%
- Amount recovered [mean ± SD] ([4]; 200 mg, Day 3): 66.09 ± 8.74 mg
- Percentage recovered [mean ± SD] ([4]; 200 mg, Day 3): 33.044 ± 4.371%
- Amount recovered [mean ± SD] ([4]; 200 mg, Day 5): 75.76 ± 12.76 mg
- Percentage recovered [mean ± SD] ([4]; 200 mg, Day 5): 37.880 ± 6.381%
- Amount recovered [mean ± SD] ([4]; 300 mg, Day 1): 82.97 ± 35.69 mg
- Percentage recovered [mean ± SD] ([4]; 300 mg, Day 1): 27.656 ± 11.899%
- Amount recovered [mean ± SD] ([4]; 300 mg, Day 3): 92.22 ± 41.92 mg
- Percentage recovered [mean ± SD] ([4]; 300 mg, Day 3): 30.741 ± 13.972%
- Amount recovered [mean ± SD] ([4]; 300 mg, Day 5): 99.15 ± 34.40 mg
- Percentage recovered [mean ± SD] ([4]; 300 mg, Day 5): 33.050 ± 11.466%
- IC50 (PHD enzyme): 11.2 µM
- urinary excretion of intact ZYAN1, average ([5]; healthy subjects): 36%
- Amount recovered [mean ± SD] ([5]; single oral dose 10 mg): 3.63 ± 1.02 mg
- Percentage recovered [mean ± SD] ([5]; single oral dose 10 mg): 36.270 ± 10.245%
- Amount recovered [mean ± SD] ([5]; single oral dose 25 mg): 9.45 ± 1.76 mg
- Percentage recovered [mean ± SD] ([5]; single oral dose 25 mg): 37.798 ± 7.059%
- Amount recovered [mean ± SD] ([5]; single oral dose 50 mg): 18.99 ± 3.36 mg
- Percentage recovered [mean ± SD] ([5]; single oral dose 50 mg): 37.995 ± 6.718%
- Amount recovered [mean ± SD] ([5]; single oral dose 100 mg): 41.13 ± 12.06 mg
- Percentage recovered [mean ± SD] ([5]; single oral dose 100 mg): 41.130 ± 12.064%
- Amount recovered [mean ± SD] ([5]; single oral dose 150 mg): 56.23 ± 17.26 mg
- Percentage recovered [mean ± SD] ([5]; single oral dose 150 mg): 37.485 ± 11.508%
- Amount recovered [mean ± SD] ([5]; single oral dose 200 mg): 62.83 ± 18.11 mg
- Percentage recovered [mean ± SD] ([5]; single oral dose 200 mg): 31.417 ± 9.056%
- Amount recovered [mean ± SD] ([5]; single oral dose 300 mg): 82.66 ± 39.25 mg
- Percentage recovered [mean ± SD] ([5]; single oral dose 300 mg): 27.555 ± 13.083%
- effective dose for inducing hematopoiesis (hemoglobin levels; alternate dosing pattern for a week): 15 mg/kg
- erythropoiesis / hemoglobin levels (hemoglobin levels; repeated dose model, nephrectomized rats and mice): robust increase in erythropoiesis, resulting in normalization of hemoglobin levels
- maximum tolerated dose (MTD) ([6]; 1-month toxicity study): 15 mg/kg
- no observed adverse effect level (NOAEL) ([6]; 28-day toxicity study): 5 mg/kg
- serum EPO levels (serum EPO levels): dose-related increase
- dose proportionality of C max and AUC ([7]; 30-fold single dose range, slight deviation at higher doses): almost dose-proportional increase
- V d, range ([7]; across single doses 10-300 mg): 28 to 47 L
- apparent oral CL, range ([7]; across single doses 10-300 mg): 2 to 2.9 L/h
- t max ([7]; single oral dose 10 mg): 2.50 (1.50–3.00) h
- AUCt ([7]; single oral dose 10 mg): 3597.269 ± 549.116 ng·h/mL
- AUC∞ ([7]; single oral dose 10 mg): 3659.531 ± 551.508 ng·h/mL
- C max ([7]; single oral dose 10 mg): 566.467 ± 163.031 ng/mL
- CL/F_obs ([7]; single oral dose 10 mg): 2784.592 ± 417.679 mL/h
- V z/F_obs ([7]; single oral dose 10 mg): 27,683.707 ± 4805.113 mL
- t ½ ([7]; single oral dose 10 mg): 6.976 ± 1.390 h
- λz ([7]; single oral dose 10 mg): 0.102 ± 0.019 h⁻¹
- t max ([7]; single oral dose 25 mg): 1.25 (1.00–2.50) h
- AUCt ([7]; single oral dose 25 mg): 9177.789 ± 2359.163 ng·h/mL
- AUC∞ ([7]; single oral dose 25 mg): 9269.839 ± 2396.986 ng·h/mL
- C max ([7]; single oral dose 25 mg): 1634.500 ± 299.429 ng/mL
- CL/F_obs ([7]; single oral dose 25 mg): 2870.759 ± 817.646 mL/h
- V z/F_obs ([7]; single oral dose 25 mg): 27,950.696 ± 5329.29 mL
- t ½ ([7]; single oral dose 25 mg): 6.917 ± 0.923 h
- λz ([7]; single oral dose 25 mg): 0.102 ± 0.016 h⁻¹
- t max ([7]; single oral dose 50 mg): 2.25 (1.00–5.00) h
- AUCt ([7]; single oral dose 50 mg): 24,518.328 ± 5125.235 h·ng/mL
- AUC∞ ([7]; single oral dose 50 mg): 24,847.379 ± 5242.290 h·ng/mL
- C max ([7]; single oral dose 50 mg): 2959.333 ± 686.898 ng/mL
- CL/F_obs ([7]; single oral dose 50 mg): 2084.748 ± 417.943 mL/h
- V z/F_obs ([7]; single oral dose 50 mg): 30,578.971 ± 10,323.282 mL
- t ½ ([7]; single oral dose 50 mg): 10.434 ± 3.857 h
- λz ([7]; single oral dose 50 mg): 0.074 ± 0.024 h⁻¹
- t max ([7]; single oral dose 100 mg): 2.25 (1.00–5.00) h
- AUCt ([7]; single oral dose 100 mg): 46,844.762 ± 13,259.837 h·ng/mL
- AUC∞ ([7]; single oral dose 100 mg): 47,320.651 ± 13,358.696 h·ng/mL
- C max ([7]; single oral dose 100 mg): 6745.000 ± 1958.132 ng/mL
- CL/F_obs ([7]; single oral dose 100 mg): 2271.507 ± 686.413 mL/h
- V z/F_obs ([7]; single oral dose 100 mg): 33,572.508 ± 10,971.959 mL
- t ½ ([7]; single oral dose 100 mg): 10.685 ± 3.249 h
- λz ([7]; single oral dose 100 mg): 0.071 ± 0.023 h⁻¹
- t max ([7]; single oral dose 150 mg): 3.00 (2.50–5.00) h
- AUCt ([7]; single oral dose 150 mg): 54,401.071 ± 12,592.181 h·ng/mL
- AUC∞ ([7]; single oral dose 150 mg): 54,672.481 ± 12,686.075 h·ng/mL
- C max ([7]; single oral dose 150 mg): 8119.333 ± 1269.627 ng/mL
- CL/F_obs ([7]; single oral dose 150 mg): 2891.042 ± 782.208 mL/h
- V z/F_obs ([7]; single oral dose 150 mg): 46,536.434 ± 9434.457 mL
- t ½ ([7]; single oral dose 150 mg): 11.357 ± 1.616 h
- λz ([7]; single oral dose 150 mg): 0.062 ± 0.008 h⁻¹
- t max ([7]; single oral dose 200 mg): 2.25 (1.50–5.00) h
- AUCt ([7]; single oral dose 200 mg): 76,515.016 ± 6992.709 h·ng/mL
- AUC∞ ([7]; single oral dose 200 mg): 76,728.333 ± 7061.227 h·ng/mL
- C max ([7]; single oral dose 200 mg): 12,080.667 ± 3430.123 ng/mL
- CL/F_obs ([7]; single oral dose 200 mg): 2625.566 ± 248.239 mL/h
- V z/F_obs ([7]; single oral dose 200 mg): 36,035.031 ± 6400.263 mL
- t ½ ([7]; single oral dose 200 mg): 9.502 ± 1.270 h
- λz ([7]; single oral dose 200 mg): 0.074 ± 0.01 h⁻¹
- t max ([7]; single oral dose 300 mg): 2.00 (1.00–5.00) h
- AUCt ([7]; single oral dose 300 mg): 115,898.815 ± 45,549.563 h·ng/mL
- AUC∞ ([7]; single oral dose 300 mg): 116,226.587 ± 45,834.174 h·ng/mL
- C max ([7]; single oral dose 300 mg): 17,858.333 ± 2899.189 ng/mL
- CL/F_obs ([7]; single oral dose 300 mg): 2835.924 ± 799.195 mL/h
- V z/F_obs ([7]; single oral dose 300 mg): 38,836.681 ± 12,903.706 mL
- t ½ ([7]; single oral dose 300 mg): 9.484 ± 1.325 h
- λz ([7]; single oral dose 300 mg): 0.074 ± 0.011 h⁻¹
- t ½, range ([7]; single doses 10-300 mg): 6.9 to 11.3 h
- median time to C max (t max) ([7]; single doses 10-300 mg (30-fold range)): approximately 2.5 h
- lag in time to EPO C max from pharmacokinetic t max ([8]; multiple dosing, similar to single dosing): 6 to 8 h
- serum EPO C max ([8]; part II, 100 mg on Days 1, 3, 5): 14.4 mIU/L
- serum EPO C max ([8]; part II, 300 mg on Days 1, 3, 5): 60.5 mIU/L
- hemoglobin increase on any timepoint, seen in more subjects than placebo ([8]; part II, higher threshold): > 1.0 gm%
